Values joined by “and” are separate entries in the source; they are usually repeats but may differ in a detail not shown here. Equal entries are not always repeated.
Columns and labels:
[1] = biological target: human PDGFR-β (Met 1-Lys 531) protein with the Phe136/Ala136 and Phe138/Ala138 mutations (human) (UniProt P09619); experiment: SPR
[2] = biological target: human PDGFR-β (Met 1-Lys 531) protein (human) (UniProt P09619); experiment: SPR
[3] = biological target: human PDGFR-β (Met 1-Lys 531) protein (human) (UniProt P09619); experiment: MST
[4] = tested on: intracellular tyrosine kinase domain of human PDGFR-β; experiment: PDGFR-β activity assay kit; format: biochemical; settings: n = 6 each group
In short: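 Human PDGFR-β kinase activity was measured with a commercial PDGFR-β activity assay kit, n = 6 per group. Values are means ± SEM from three independent experiments, compared with the control group.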

destruxin A5 (peptide)
Kd [1]: 99.5 µM
Kd [2]: 4.92 µM and 8.02 µM
dH [2]: -2.28 kcal·M^(− 1)
Kd [3]: 5.43 µM

CCN(CC)CCNC(=O)c1c(C)[nH]c(/C=C2\C(=O)Nc3ccc(F)cc32)c1C [sunitinib]
effect on the activated intracellular tyrosine kinase domain / kinase activity of human PDGFR-β [4]: very obvious inhibitory effect

Reference: publication PMC4909612 (EBioMedicine, 2016)
